# This sample holds only a part of the variants without activity.
# B1: tRNA (parent)
# chain: GUUCCGUUGGCGUAAUGGUAACGCGUCUCCCUCCUAAGGAGAAGACUGCGGGUUCGAGUCCCGUACGGAACG
# Variants of: B1
# Experiment: yeast fitness relative to wild type (ratio to wild type); higher = fitter; tRNA-Arg(CCU), competitive growth, 37 C, YPD
# In short: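 Amplicons of the tRNA-Arg(CCU) gene were sequenced, 100-nucleotide paired-end, from the start population and from each end population of a pooled yeast competition. The competition, in six parallel replicates, lasted 24 hours in YPD at 37°C. Fitness relative to wild type was calculated from changes in genotype frequencies. Genotypes had to have ≥ 100 starting reads, and estimates < 0.5 were set to 0.5.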
row,Variant,yeast fitness
1,A20G C46U A70G,0.794
2,A20U A37C C46G,0.528
3,A20G C33G U53A,≤ 0.5
4,A20G U47G G68U,≤ 0.5
5,A20U A45C,0.621
6,A20U A45G,0.843
7,A20G G23A A45U G56A,0.539
8,A20G A40U G58C,0.77
9,A20G C27G A43U G63A G68C,≤ 0.5
10,A20G C24A C27A A42G A69C,0.56
11,A20G U32A C34G A43G G50C U64A,≤ 0.5
12,A20U A57G,0.752
13,A20U A57C,0.644
14,A20G C33A G44A,0.535
15,A20G G39C G48A,0.924
16,A20U A21C C27A G68A,≤ 0.5
17,A20G U32C U47A,0.626
18,A20G C27G A40U,≤ 0.5
19,A20U A40G G44C G58C,0.574
20,A20G A69G,1.04
21,A20G A69U,1.07
22,A20G A69C,0.916
23,A20U A45G C46U C66U,0.626
24,A20G C24U C33U A43C,≤ 0.5

row,Variant,yeast fitness
1,A20G G50A A57U,0.542
2,A20G G51A,0.859
3,A20G A43G U47G U64G,≤ 0.5
4,A20G C22A C34G C46U G63A,≤ 0.5
5,A20G C46U A57C,0.514
6,A20U A65U,0.705
7,A20U A65G,0.986
8,A20G G23A U26G,≤ 0.5
9,A20G C24A C29G A37U G39A,≤ 0.5
10,A20G C33U C49G G50C,≤ 0.5
11,A20G G38A U47C,0.685
12,A20G C60A A70U,0.605
13,A20G C60A A70C,0.556
14,A20G G25A C55A,≤ 0.5
15,A20G C33A A43U G44A A69C,≤ 0.5
16,A20G A40G C49U G58A,≤ 0.5
17,A20G C29A A70U,0.557
18,A20G G39C,0.829
19,A20G G39A,0.955
20,A20G C34A U47A C61G,≤ 0.5
21,A20G G23A C33G A69U,≤ 0.5
22,A20U A45C G50A,0.675
23,A20G G39U A40C,≤ 0.5
24,A20G G23A G38C,0.656

row,Variant,yeast fitness
1,A20G U54A,0.681
2,A20G U54G,0.524
3,A20G A40U A45C A65U,≤ 0.5
4,A20G U32A,0.719
5,A20G A42U,0.982
6,A20G A43U C62U,0.86
7,A20G U28G A57U C62U,≤ 0.5
8,A20G A40C A42U A43C G48A C55G,≤ 0.5
9,A20U A40C A42U,≤ 0.5
10,A20G U28G A69U,≤ 0.5
11,A20G C34U A43C A57U G58A C62G,≤ 0.5
12,A20U A65U A69U,0.722
13,A20G C27U G58C,0.78
14,A20G G23C G63C,0.613
15,A20U A36G C49U A70U,≤ 0.5
16,A20G C66U,0.857
17,A20G C66G,0.809
18,A20G U35A A40C G52A C60A C61G,0.6
19,A20G U28A A42G C55A C66A,≤ 0.5
20,A20G C46U G50C C61A A70C,0.7
21,A20U A45C G51U A65G,≤ 0.5
22,A20G C29U U47G C49U,≤ 0.5
23,A20G G25A C33U G39A A57G U59C,≤ 0.5
24,A20G A45C,0.866

row,Variant,yeast fitness
1,A20G A45U,1.04
2,A20G A45G,0.992
3,A20G G25A C34A G50C,0.578
4,A20U A42C A57C,≤ 0.5
5,A20G G51C C61G,0.546
6,A20U A21U A65U G67A,≤ 0.5
7,A20G C24U U32A C49U C55A,≤ 0.5
8,A20G C34U G38A A43G G68U,≤ 0.5
9,A20G U28C A40U,1.04
10,A20G U28C A40C,0.634
11,A20G C24U U26A C61G A65C,0.567
12,A20G C29U A57C,≤ 0.5
13,A20G C24G C60A,≤ 0.5
14,A20U A42G,0.797
15,A20U A42U,0.742
16,A20G C29G A37G G67C,≤ 0.5
17,A20G C27G G52A,0.551
18,A20G A65U,0.901
19,A20G A65C,1.06
20,A20G C30U,0.871
21,A20G C30A,1
22,A20G C30G,0.593
23,A20U A42C G56A,≤ 0.5
24,A20G C29U C34U G50A C55G,≤ 0.5

row,Variant,yeast fitness
1,A20G C27A C46G U53A C60G G67C,≤ 0.5
2,A20G A40C A42U A43C G48A C61A A69U,≤ 0.5
3,A20G C61G,0.617
4,A20G C61U,0.964
5,A20U A21G C22A G48A C49G,≤ 0.5
6,A20G U59G A69C,0.526
7,A20G C33G C49A U54G A65G,≤ 0.5
8,A20G G48A A70G,0.803
9,A20G C22G U47C U53G,≤ 0.5
10,A20G C33A A37G C62A,≤ 0.5
11,A20U A36G U54C C55G,≤ 0.5
12,A20G C49G U59A,0.556
13,A20G U26A C66A,≤ 0.5
14,A20G U26A,0.884
15,A20G A43U C46U A57U,≤ 0.5
16,A20G G50C C61A A69G,≤ 0.5
17,A20G C34G C62U,≤ 0.5
18,A20U A37C,0.723
19,A20U A65U A70C,0.568
20,A20G C22A G23C,≤ 0.5
21,A20G C60G A69C,≤ 0.5
22,A20U A70U,0.988
23,A20G G23A G38C G63A C66A,≤ 0.5
24,A20G C34A A36G C66U,≤ 0.5

row,Variant,yeast fitness
1,A20U A57U A65C A70G,≤ 0.5
2,A20U A43U G48C C60G,≤ 0.5
3,A20G G41A A70G,0.571
4,A20G U64C,0.929
5,A20G U64A,0.902
6,A20G U64G,0.817
7,A20G U28C G68C,0.664
8,A20G C31U A36U,0.53
9,A20G G23A C24G,≤ 0.5
10,A20G U35C A36G,0.727
11,A20G G25C G51C,0.658
12,A20G G25C C49U,0.76
13,A20G G25C C49A,≤ 0.5
14,A20G C30A C55A G68A,≤ 0.5
15,A20G U28A U53A,≤ 0.5
16,A20U A43C G48A C62U,0.787
17,A20U A21U C31G C55A G68U,≤ 0.5
18,A20U A21U A69U,0.675
19,A20G A43C C61U A70C,≤ 0.5
20,A20G U35G,0.708
21,A20G U35C,0.836
22,A20U A42C C60A,≤ 0.5
23,A20G C49G,0.855
24,A20G C49U,0.922

row,Variant,yeast fitness
1,A20G C46A C61G,≤ 0.5
2,A20G U28C,0.934
3,A20G U59G A65U,1.05
4,A20G A40G C66U,0.647
5,A20G U35A U54G,≤ 0.5
6,A20G A65U A69C,≤ 0.5
7,A20G A65U A69U,0.857
8,A20U A40G G44C,≤ 0.5
9,A20G U32C A57G,0.724
10,A20G U26A U35A A37U,0.55
11,A20G C29U A37G C66U,≤ 0.5
12,A20G U35C G50C,≤ 0.5
13,A20U A40G G50A,≤ 0.5
14,A20G A42C C61U,0.573
15,A20G C22U C49U,0.682
16,A20G U59A,0.79
17,A20G U59G,0.921
18,A20G U59C,0.972
19,A20G U26A A45C,0.519
20,A20G U32C G67C,0.735
21,A20G G68C,0.758
22,A20G G68U,0.866
23,A20G A57U A65U G68C,≤ 0.5
